From article PMC12062462 (Nature Communications, 2025)
Where a name gives a salt, the structure may show the parent alone.

Columns and labels:
[1] = tested on: caspase 3 and caspase 8 cleavage in L929 cells; test: Western blot of caspase 3 and caspase 8 cleavage in L929 cells; format: cell-based, mouse; conditions: L929, 3 hours
In short: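 L929 cells in 12-well plates at about 80% confluency were exposed for 3 h to test compound, DMSO or medium, each with 10 µM zVAD. Cells were lysed at room temperature in a Triton X-100/Tris-based 1× SDS sample buffer and boiled 10 min. Proteins were run on 15% SDS-PAGE and blotted to PVDF. Membranes were blocked in 5% milk and probed for caspase 3 and caspase 8 cleavage overnight at 4 °C. Three independent experiments.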

L929 cells = test: Cell viability assay with or without zVAD; format: cell-based, mouse; conditions: for on-target apoptosis in cells (in words): L929, murine cells
[2] = tested on: L929 cells (TNF-α-induced necroptosis); test: Necroptosis induction and inhibition assay in L929; format: cell-based, mouse; conditions: for EC50: Mus musculus, L929, read-out: EC50^L929 against TNF-α-induced necroptosis, mouse TNF-α (20 ng/mL) and zVAD (10 μM), CCK-8
[3] = tested on: HT29 cells (TNF-α-induced necroptosis); test: Necroptosis induction and inhibition assay in HT29; format: cell-based, human; conditions: for EC50: Homo sapiens, HT-29, read-out: EC50^HT29 against TNF-α-induced necroptosis, zVAD (20 μM), human TNF-α (40 ng/mL), Smac mimetic SM-164 (100 nM), CCK-8
RIPK3-RIPK1 interaction = RIPK3-RIPK1 interaction (Mus musculus, UniProt Q9QZL0); test: RIPK1 immunoprecipitation; format: cell-based; conditions: L929, 10 µM, 5 hours
In short: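 Lysates were cleared at 17,000 g for 15 min at 4 °C, and an input sample was kept. Lysate was incubated with anti-RIPK1 antibody on protein A/G magnetic beads for 2 h at 4 °C. Co-precipitated RIPK3 was detected by Western blot. Normalized quantification came from three independent experiments.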

[4] = tested on: RIPK3 and MLKL phosphorylation in L929 cells; test: Western blot of RIPK3 and MLKL phosphorylation, L929; format: cell-based, mouse; conditions: L929, inhibitors at 3 and 10 µM, necroptosis induced for 3 hours
In short: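 L929 cells were grown in 6-well plates to about 80% confluency and given test compound or DMSO with zVAD (10 μM) for 1-2 h. Mouse TNF-α (20 ng/mL) was then added for 3 h. Cells were washed three times in cold PBS and lysed in 10 mM Tris-HCl pH 8.0, 1% SDS, 1 mM orthovanadate with protease and phosphatase inhibitors. Lysates were boiled for 10 min and stored at -80 °C. Phospho-RIPK3 and phospho-MLKL were immunoblotted after 10% SDS-PAGE and PVDF transfer.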

L929^RIPK3-/- cells = test: Cell viability assay with or without zVAD, L929 RIPK3 knockout; format: cell-based, mouse
In short: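 L929 cells were grown in MEM with 10% FBS. RIPK3 was knocked out by CRISPR/Cas9 (sgRNA against mouse RIPK3), and knockout was confirmed by sequencing and immunoblot. Knockout lines with or without re-expressed RIPK3 K51A or K51A/R69H were seeded at 10,000–20,000 cells/well and left to attach for 24 h. Cells were exposed to test compound alone or with zVAD for 18–20 h. Viability was read by CCK-8 (1–2 h, 37 °C, A450). Three experiments in triplicate; CC50 by nonlinear regression.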

[5] = tested on: RIPK3 and MLKL phosphorylation in HT29 cells; test: Western blot of RIPK3 and MLKL phosphorylation, HT29; format: cell-based, human; conditions: HT29, inhibitors at 3 and 10 µM, necroptosis induced for 3 hours
In short: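 HT29 cells were grown in 12-well plates to about 80% confluency and given test compound or DMSO with zVAD (20 μM) for 1-2 h. Necroptosis was then induced with human TNF-α (40 ng/mL) plus SM-164 (100 nM) for 3 h. Cells were washed three times in cold PBS and lysed for 10 min at room temperature in RIPA buffer with protease and phosphatase inhibitors and SDS loading buffer. Phospho-RIPK3 and phospho-MLKL were immunoblotted after 10% SDS-PAGE and PVDF transfer.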

[6] = tested on: caspase 3 activity in L929 cell lysates; test: Caspase 3 activity in L929 cell lysates; format: cell-based, mouse
In short: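 L929 cells were cultured 12 h in 12-well plates, then exposed to test compound or DMSO for 0, 1, 2, 3 or 4 h. Protein was measured by BCA. Lysate was incubated with Ac-DEVD-pNA overnight at 37 °C and read at A405 minus blank. Three experiments, each in triplicate.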

[7] = tested on: panel of 379 human kinases; test: Selectivity profiling, Eurofins KinaseProfiler; format: biochemical; conditions: 379 kinases
[8] = biological target: panel of 379 human kinases (Homo sapiens, UniProt O43353); test: Selectivity profiling, Eurofins KinaseProfiler; format: biochemical; conditions: read-out: inhibition rate against RIPK2
[9] = biological target: panel of 379 human kinases (Homo sapiens, UniProt Q13882); test: Selectivity profiling, Eurofins KinaseProfiler; format: biochemical; conditions: read-out: inhibition rate against breast tumor kinase (BRK)
BRK kinase domain = BRK kinase domain (Homo sapiens, UniProt Q13882, C433T); test: ADP-Glo kinase assay, BRK; format: biochemical
In short: (§1)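 Human kinase domains were expressed in Sf-9 cells from baculovirus and purified by Ni-NTA then size exclusion: BRK 185-446 (C433T, C-terminal 6×His) and RIPK2 1-310 (C-terminal 10×His). Each was preincubated with test compound or DMSO in 40 mM Tris pH 7.5, 20 mM MgCl2, 0.1 mg/mL BSA. ATP was added to 20 µM final for 1 h at room temperature, and ADP was read by ADP-Glo luminescence.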

RIPK2 = RIPK2 (Homo sapiens, UniProt O43353); test: ADP-Glo kinase assay, RIPK2; format: biochemical
In short: as §1

Chain of RIPK3-RIPK1 interaction (Q9QZL0 whole entry): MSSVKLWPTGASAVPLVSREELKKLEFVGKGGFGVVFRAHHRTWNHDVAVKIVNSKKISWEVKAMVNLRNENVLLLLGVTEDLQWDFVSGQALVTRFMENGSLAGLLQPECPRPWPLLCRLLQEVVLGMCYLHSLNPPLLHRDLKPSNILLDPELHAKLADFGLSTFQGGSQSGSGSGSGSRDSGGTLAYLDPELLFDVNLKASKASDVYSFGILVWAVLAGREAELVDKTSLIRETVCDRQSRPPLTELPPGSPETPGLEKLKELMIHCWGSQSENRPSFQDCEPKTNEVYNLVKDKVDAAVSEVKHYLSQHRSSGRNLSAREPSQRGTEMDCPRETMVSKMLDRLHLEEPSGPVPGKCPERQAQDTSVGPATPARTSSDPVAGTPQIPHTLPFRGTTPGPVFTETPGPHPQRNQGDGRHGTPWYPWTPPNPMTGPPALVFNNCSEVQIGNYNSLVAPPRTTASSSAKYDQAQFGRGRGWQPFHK
Chain of BRK kinase domain (Q13882 185-446 C433T): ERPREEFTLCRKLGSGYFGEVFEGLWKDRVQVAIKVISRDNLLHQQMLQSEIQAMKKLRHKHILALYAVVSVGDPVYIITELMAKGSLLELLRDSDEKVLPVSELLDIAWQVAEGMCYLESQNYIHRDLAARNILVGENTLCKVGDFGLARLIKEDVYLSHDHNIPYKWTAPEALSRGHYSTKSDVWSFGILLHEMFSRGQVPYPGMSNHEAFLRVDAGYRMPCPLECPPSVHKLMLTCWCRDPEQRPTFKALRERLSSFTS
Chain of RIPK2 (O43353 1-310): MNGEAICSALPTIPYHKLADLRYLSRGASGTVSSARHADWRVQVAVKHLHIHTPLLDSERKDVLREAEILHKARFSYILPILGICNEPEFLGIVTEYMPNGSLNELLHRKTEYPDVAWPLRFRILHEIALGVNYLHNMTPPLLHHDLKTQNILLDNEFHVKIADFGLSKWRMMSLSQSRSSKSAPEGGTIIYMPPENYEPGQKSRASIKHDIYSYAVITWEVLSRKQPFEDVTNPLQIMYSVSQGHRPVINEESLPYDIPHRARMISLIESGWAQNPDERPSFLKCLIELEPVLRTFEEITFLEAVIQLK
Chain of panel of 379 human kinases (Homo sapiens, UniProt Q13882) (Q13882 whole entry, the tested form may be a part): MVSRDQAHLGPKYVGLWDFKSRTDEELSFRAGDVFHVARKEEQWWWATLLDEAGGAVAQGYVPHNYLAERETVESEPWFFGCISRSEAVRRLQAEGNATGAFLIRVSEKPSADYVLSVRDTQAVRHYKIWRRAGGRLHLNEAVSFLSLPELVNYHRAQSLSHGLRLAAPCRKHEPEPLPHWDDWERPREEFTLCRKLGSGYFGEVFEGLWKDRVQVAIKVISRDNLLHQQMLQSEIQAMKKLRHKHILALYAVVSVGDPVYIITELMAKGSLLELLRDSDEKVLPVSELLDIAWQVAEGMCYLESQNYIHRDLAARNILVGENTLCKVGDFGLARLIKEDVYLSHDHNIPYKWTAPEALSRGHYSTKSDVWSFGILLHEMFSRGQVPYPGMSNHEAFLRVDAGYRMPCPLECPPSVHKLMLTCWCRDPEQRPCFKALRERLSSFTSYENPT
Chain of panel of 379 human kinases (Homo sapiens, UniProt O43353) (O43353 whole entry): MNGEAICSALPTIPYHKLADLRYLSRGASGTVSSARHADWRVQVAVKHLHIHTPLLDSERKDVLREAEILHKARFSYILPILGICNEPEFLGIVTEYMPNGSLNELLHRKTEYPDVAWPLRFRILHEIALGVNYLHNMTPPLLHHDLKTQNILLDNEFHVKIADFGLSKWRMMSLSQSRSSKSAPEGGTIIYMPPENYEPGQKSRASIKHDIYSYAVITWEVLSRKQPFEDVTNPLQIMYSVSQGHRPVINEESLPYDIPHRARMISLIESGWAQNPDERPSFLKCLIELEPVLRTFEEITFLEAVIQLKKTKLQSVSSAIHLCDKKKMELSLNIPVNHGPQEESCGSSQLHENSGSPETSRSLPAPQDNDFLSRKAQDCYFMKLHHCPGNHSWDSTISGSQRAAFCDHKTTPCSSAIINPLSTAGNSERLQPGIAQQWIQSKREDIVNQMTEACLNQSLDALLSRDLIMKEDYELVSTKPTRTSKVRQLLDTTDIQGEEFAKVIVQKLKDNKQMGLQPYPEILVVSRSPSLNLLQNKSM

| Compound | concentration at which cleavage of caspases 8 and 3 is seen (Western blot) [1] [µM] | concentration at which caspase 3 is activated [6] [µM] | change of CC50 in the presence or absence of zVAD (L929 cells; L929) | EC50 [2] [nM] | EC50 [3] [nM] | interaction between RIPK3 and RIPK1 (co-immunoprecipitation) (RIPK3-RIPK1 interaction) | RIPK3 and MLKL phosphorylation induced by TNF-α (Western blot) [4] | activation of the apoptotic pathway: cleavage of caspase 8 and caspase 3 (Western blot) [1] | change of CC50 between L929 and L929^RIPK3-/- cells (L929^RIPK3-/- cells) | RIPK3 and MLKL phosphorylation induced by TNF-α (Western blot) [5] | other results |
| --- | --- | --- | --- | --- | --- | --- | --- | --- | --- | --- | --- |
| N#Cc1c(Oc2ccc(F)c(NC(=O)Cc3cccc(C(F)(F)F)c3)c2)ccc2nc(NC(=O)C3CC3)sc12 [TAK-632, N-(7-Cyano-6-(4-fluoro-3-(2-(3-(trifluoromethyl)phenyl)acetamido)phenoxy)benzo[d]thiazol-2-yl)cyclopropanecarboxamide, reference compound] | > 100 | – | – | – | – | – | – | – | – | – | – |
| CCC(C)c1nc2cc(-c3nn(C(C)(C)C)c4ncnc(N)c34)ccc2s1 (stereo not shown) [LK01004, 1-(tert-butyl)-3-(2-(sec-butyl)benzo[d]thiazol-5-yl)-1H-pyrazolo[3,4-d]pyrimidin-4-amine] | > 100 | – | do not change significantly in the presence or absence of zVAD | 3000 | – | – | – | – | – | – | RIPK3-independent cell killing (off-target toxicity) (L929 cells; L929): still exhibit a substantial portion of RIPK3-independent cell killing; on-target apoptosis in cells (in words) (L929 cells): do not induce on-target apoptosis |
| CC[C@H](C)c1nc2cc(Nc3ccnc4ccc(S(=O)(=O)C(C)C)cc34)ccc2s1 [LK01001, (S)-2-(sec-butyl)-N-(6-(isopropylsulfonyl)quinolin-4-yl)benzo[d]thiazol-5-amine hydrochloride] | – | – | – | 7000 | 4100 | – | – | – | – | – | – |
| CC(C)(C)n1nc(-c2ccc3sc(C4CCCC4)nc3c2)c2c(N)ncnc21 [LK01005, 1-(tert-butyl)-3-(2-cyclopentylbenzo[d]thiazol-5-yl)-1H-pyrazolo[3,4-d]pyrimidin-4-amine] | > 100 | – | do not change significantly in the presence or absence of zVAD | 2100 | – | – | – | – | – | – | RIPK3-independent cell killing (off-target toxicity) (L929 cells; L929): still exhibit a substantial portion of RIPK3-independent cell killing; on-target apoptosis in cells (in words) (L929 cells): do not induce on-target apoptosis |
| CC(C)S(=O)(=O)c1ccc2nccc(Nc3ccc4sc(C5CCCC5)nc4c3)c2c1.Cl [LK01003, 2-cyclopentyl-N-(6-(isopropylsulfonyl)quinolin-4-yl)benzo[d]thiazol-5-amine hydrochloride] | – | > 50 | – | 3700 | 850 | neither increase the interaction of RIPK3 with RIPK1 | effectively inhibit RIPK3 and MLKL phosphorylation | nor activate the apoptotic pathway | remain largely unchanged | effectively inhibit RIPK3 and MLKL phosphorylation | S (35) score ([7]; 1 μM): approximately 0.005; S (35) score ([7]; 10 μM): approximately 0.03; number of kinases with over 65% inhibition rate ([7]; 10 μM): 12 kinases; inhibition at 1 µM [8]: > 65%; inhibition at 1 µM [9]: > 65%; IC50 (BRK kinase domain): 248 nM; selectivity index (SI), BRK over RIPK3 (BRK kinase domain): 124; IC50 (RIPK2): 48 nM; selectivity index (SI), RIPK2 over RIPK3 (RIPK2): 24 |
| Cl.O=S1(=O)C=C(C2CC2)c2cc3nccc(Nc4ccc5sc(C6CCCC6)nc5c4)c3cc21 [LK01033, 8-((2-cyclopentylbenzo[d]thiazol-5-yl)amino)-3-cyclopropylthieno[2,3-g]quinoline 1,1-dioxide hydrochloride] | > 10 | – | does not change significantly in the presence or absence of zVAD | 390 | 110 | – | – | – | – | – | – |

Further lines, with some results ahead:

| concentration at which cleavage of caspases 8 and 3 is seen (Western blot) [1] [µM] | concentration at which caspase 3 is activated [6] [µM] | Compound | change of CC50 in the presence or absence of zVAD (L929 cells; L929) | EC50 [2] [nM] | EC50 [3] [nM] | interaction between RIPK3 and RIPK1 (co-immunoprecipitation) (RIPK3-RIPK1 interaction) | RIPK3 and MLKL phosphorylation induced by TNF-α (Western blot) [4] | activation of the apoptotic pathway: cleavage of caspase 8 and caspase 3 (Western blot) [1] | change of CC50 between L929 and L929^RIPK3-/- cells (L929^RIPK3-/- cells) | RIPK3 and MLKL phosphorylation induced by TNF-α (Western blot) [5] | other results |
| --- | --- | --- | --- | --- | --- | --- | --- | --- | --- | --- | --- |
| 0.1 | – | Cl.O=S1(=O)C=C(C2CC2)c2cc3nccc(Nc4ccc5scnc5c4)c3cc21 [Zharp-99, 8-(benzo[d]thiazol-5-ylamino)-3-cyclopropylthieno[2,3-g]quinoline 1,1-dioxide hydrochloride, reference compound] | – | 70 | 220 | – | – | – | – | – | difference of CC50 in the presence or absence of zVAD (L929 cells; L929): ~ 36 fold |
| – | > 50 | CC(C)S(=O)(=O)c1cc2c(Nc3ccc4sc(C5CCCC5)nc4c3)ccnc2cc1OCCO [LK01045, 2-((4-((2-cyclopentylbenzo[d]thiazol-5-yl)amino)-6-(isopropylsulfonyl)quinolin-7-yl)oxy)ethan-1-ol] | – | 610 | 160 | neither increase the interaction of RIPK3 with RIPK1 | effectively inhibits RIPK3 and MLKL phosphorylation | nor activate the apoptotic pathway | remain largely unchanged | effectively inhibits RIPK3 and MLKL phosphorylation | stronger potency compared to GSK'872 (EC50, HT29) ([3]; HT29 necroptosis): ~49 fold; stronger potency compared to LK01003 (EC50, HT29) ([3]; HT29 necroptosis): ~5 fold; stronger potency compared to GSK'872 (EC50, L929) ([2]; L929 necroptosis): approximately 6 fold; stronger potency compared to LK01003 (EC50, L929) ([2]; L929 necroptosis): approximately 6 fold |
| – | > 50 | CC[C@@H](C)c1nc2cc(Nc3ccnc4ccc(S(=O)(=O)C(C)C)cc34)ccc2s1.Cl [LK01002, (R)-2-(sec-butyl)-N-(6-(isopropylsulfonyl)quinolin-4-yl)benzo[d]thiazol-5-amine hydrochloride] | – | 4800 | 2000 | neither increase the interaction of RIPK3 with RIPK1 | effectively inhibit RIPK3 and MLKL phosphorylation | nor activate the apoptotic pathway | remain largely unchanged | effectively inhibit RIPK3 and MLKL phosphorylation | – |
